Measured values pooled from the literature.
Lines come from different studies, so protocols differ. Values after ≈ are worked out from the molar mass of the structure shown.

SMILES | tested on | assay | test system | setting | endpoint | value
N#C[C@]1(CO)O[C@@H](n2cc(F)c3c(N)ncnc32)C[C@@H]1O | Hepatitis B virus | viral replication, qPCR | HepG2.2.15 | 14 days | IC50 | 0.026 µM
CN1CCN(C2=Nc3ccccc3Oc3ccc(Cl)cc32)CC1 | Severe acute respiratory syndrome coronavirus 2 | viral replication, inhibitor | A549-ACE2 |  | IC50 | 5.75 µM
Cc1cc(NC(=O)c2cc3c(=O)n4cccc(C)c4nc3n2C)ccc1Br | Severe acute respiratory syndrome coronavirus 2 | viral replication | Vero | 1 nM | inhibition | 5.51%
C[C@H]1COCCN1c1nc(NCc2cccnc2C(F)(F)F)c2cccnc2n1 | Clostridioides difficile | microbial growth, broth dilution | R20291 |  | MIC | 64 µg/mL (≈ 158 µM)
Cc1ncc([N+](=O)[O-])n1CCO | Fusobacterium nucleatum | microbial growth |  |  | MIC50 | ≤ 0.06 µg/mL
Cc1ccc(NC(=O)c2cc3c(=O)n4cccc(C)c4nc3n2C)cc1Cl | Severe acute respiratory syndrome coronavirus 2 | viral replication | Vero | 10 µM | inhibition | 94.8%
OC(CCN1CCCCC1)(c1ccccc1)C1CCCCC1 (stereo not shown) | Severe acute respiratory syndrome coronavirus 2 | viral replication | A549-ACE2 |  | IC50 | 3.16 µM
O=C(O[C@@H]1Cc2c(O)cc(O)cc2O[C@@H]1c1cc(O)c(O)c(O)c1)c1cc(O)c(O)c(O)c1 | Severe acute respiratory syndrome coronavirus 2 | cytopathic effect | Vero C1008 | 3.125 µM | inhibition | 0%
CC(=O)[C@H]1CC[C@H]2[C@@H]3CCC4=CC(=O)CC[C@]4(C)[C@H]3CC[C@]12C | Severe acute respiratory syndrome coronavirus 2 | viral replication | Vero C1008 |  | IC50 | 9.33 µM
Cn1c(C(=O)Nc2ccc(Cl)cc2)cc2c(=O)n3ccccc3nc21 | Severe acute respiratory syndrome coronavirus 2 | viral replication | Vero | 10 nM | inhibition | 8%
C=CCNC1=C2C[C@@H](C)C[C@H](OC)[C@H](O)[C@@H](C)/C=C(\C)[C@H](OC(N)=O)[C@@H](OC)/C=C\C=C(/C)C(=O)NC(=C(c3ccccc3)C1=O)C2=O | ARPE-19 | cell growth or viability, MTT |  |  | IC50 | > 20 µM
CC(C)(C)[C@]1(O)CCN2C[C@H]3c4ccccc4CCc4cccc(c43)[C@@H]2C1 | Severe acute respiratory syndrome coronavirus 2 | viral replication, inhibitor | A549-ACE2 |  | IC50 | 9.12 µM
CC(=O)c1cccc(NC(=O)c2cc3c(=O)n4ccccc4nc3n2C)c1 | Severe acute respiratory syndrome coronavirus 2 | viral replication | Vero | 0.1 µM | inhibition | 77%
CN(C)CCCC1(c2ccc(F)cc2)OCc2cc(C#N)ccc21 (stereo not shown) | Severe acute respiratory syndrome coronavirus 2 | viral replication, inhibitor | A549-ACE2 |  | IC50 | 3.31 µM
[O-][N+]1=C(c2ccc(Cl)cc2)C2=NCCN2c2ccccc21 | Clostridioides difficile | microbial growth |  |  | MIC90 | 0.25 µg/mL (≈ 0.84 µM)
COc1ccc(C[C@@H]2c3cc(Oc4cc(C[C@@H]5c6cc(O)c(OC)cc6CCN5C)ccc4O)c(OC)cc3CCN2C)cc1 | Severe acute respiratory syndrome coronavirus 2 | cytopathic effect | Vero C1008 | 0.7812 µM | inhibition | 0%
CCc1ccc(NC(=O)c2cc3c(=O)n4ccccc4nc3n2C)cc1 | Severe acute respiratory syndrome coronavirus 2 | viral replication | Vero | 10 nM | inhibition | 6.1%
OCCN1CCN(CCCN2c3ccccc3C=Cc3ccccc32)CC1 | Severe acute respiratory syndrome coronavirus 2 | viral replication, inhibitor | A549-ACE2 |  | IC50 | 2.51 µM
Cn1c(C(=O)Nc2ccc3c(c2)OCCO3)cc2c(=O)n3ccccc3nc21 | Severe acute respiratory syndrome coronavirus 2 | viral replication | Vero | 1 nM | inhibition | 5.41%
CN1CCN(CCc2ccc(Cl)c(Cl)c2)CC1 | Severe acute respiratory syndrome coronavirus 2 | viral replication, inhibitor | A549-ACE2 |  | IC50 | 2.51 µM
O=[N+]([O-])c1ccc(C2=[N+]([O-])c3ccccc3N3CCN=C23)cc1 | Fusobacterium nucleatum | microbial growth |  |  | MIC50 | ≤ 0.06 µg/mL
CCN(CC)CCCC(C)Nc1ccnc2cc(Cl)ccc12 (stereo not shown) | Severe acute respiratory syndrome coronavirus 2 | viral replication, inhibitor | Vero C1008 |  | IC50 | 1.58 µM
O=C(/C=C/c1ccc(O)c(O)c1/C=C/c1ccc(O)c(O)c1)O[C@H](Cc1ccc(O)c(O)c1)C(=O)O | Severe acute respiratory syndrome coronavirus 2 | cytopathic effect, inhibitor | Vero C1008 | 100 µM | inhibition | 58.3%
Nc1ccn([C@@H]2CS[C@H](CO)O2)c(=O)n1 | Hepatitis B virus | viral replication, qPCR | HepG2.2.15 | 14 days | IC50 | 0.05 µM
Cc1cccn2c(=O)c3cc(C(=O)Nc4ccc(N(C)C)cc4)n(C)c3nc12 | Severe acute respiratory syndrome coronavirus 2 | viral replication | Vero | 1 µM | inhibition | 80%
C=C[C@@](C)(/C=C/c1ccc(O)cc1)CCC=C(C)C | Severe acute respiratory syndrome coronavirus 2 | cytopathic effect, inhibitor | Vero C1008 | 12.5 µM | inhibition | 0%
CCC(CC)COC(=O)[C@H](C)N[P@](=O)(OC[C@H]1O[C@@](C#N)(c2ccc3c(N)ncnn23)[C@H](O)[C@@H]1O)Oc1ccccc1 | Severe acute respiratory syndrome coronavirus 2 | viral replication | Vero | 10 µM | inhibition | 98%
CC(C)=CCc1c(O)ccc(C(=O)/C=C/c2ccc(O)cc2)c1O | Severe acute respiratory syndrome coronavirus 2 | cytopathic effect | Vero C1008 | 12.5 µM | inhibition | 0%
